Results reported in PubChem BioAssay.
The source made the active and inactive calls.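 Rule for the calls, unless noted: active = viability loss from added drug above about 55%, and viability with drug at most 40%, in both replicates (limit read from the data, passing the limit was not always enough); inconclusive = both conditions met in only one replicate; inactive = neither replicate meets both conditions.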

What was measured:
[1] = Her2 expression decrease, cell viability multiplex – SKBR3 breast tumor cells, AlphaScreen, ATP viability, primary screen (AID 461;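 active = Her2 level under about 52% in both replicate screens, with viability over 70% of control, limit read from the data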;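 for Her2 level: lower value means less Her2 protein in the cells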;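 for viability: percent of carrier control wells set as 100% viability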); conditions: SKBR3 Her2 protein level, 18-24 h, measured here: SKBR3 viability, ATP luminescence, at 10 µM
[2] = target: Receptor tyrosine-protein kinase erbB-2 (Homo sapiens) (UniProt P04626); experiment: as above; conditions: 18-24 h, at 10 µM, stronger effect = lower value
Receptor tyrosine-protein kinase erbB-2 (Homo sapiens), sequence (P04626 whole entry, looked up): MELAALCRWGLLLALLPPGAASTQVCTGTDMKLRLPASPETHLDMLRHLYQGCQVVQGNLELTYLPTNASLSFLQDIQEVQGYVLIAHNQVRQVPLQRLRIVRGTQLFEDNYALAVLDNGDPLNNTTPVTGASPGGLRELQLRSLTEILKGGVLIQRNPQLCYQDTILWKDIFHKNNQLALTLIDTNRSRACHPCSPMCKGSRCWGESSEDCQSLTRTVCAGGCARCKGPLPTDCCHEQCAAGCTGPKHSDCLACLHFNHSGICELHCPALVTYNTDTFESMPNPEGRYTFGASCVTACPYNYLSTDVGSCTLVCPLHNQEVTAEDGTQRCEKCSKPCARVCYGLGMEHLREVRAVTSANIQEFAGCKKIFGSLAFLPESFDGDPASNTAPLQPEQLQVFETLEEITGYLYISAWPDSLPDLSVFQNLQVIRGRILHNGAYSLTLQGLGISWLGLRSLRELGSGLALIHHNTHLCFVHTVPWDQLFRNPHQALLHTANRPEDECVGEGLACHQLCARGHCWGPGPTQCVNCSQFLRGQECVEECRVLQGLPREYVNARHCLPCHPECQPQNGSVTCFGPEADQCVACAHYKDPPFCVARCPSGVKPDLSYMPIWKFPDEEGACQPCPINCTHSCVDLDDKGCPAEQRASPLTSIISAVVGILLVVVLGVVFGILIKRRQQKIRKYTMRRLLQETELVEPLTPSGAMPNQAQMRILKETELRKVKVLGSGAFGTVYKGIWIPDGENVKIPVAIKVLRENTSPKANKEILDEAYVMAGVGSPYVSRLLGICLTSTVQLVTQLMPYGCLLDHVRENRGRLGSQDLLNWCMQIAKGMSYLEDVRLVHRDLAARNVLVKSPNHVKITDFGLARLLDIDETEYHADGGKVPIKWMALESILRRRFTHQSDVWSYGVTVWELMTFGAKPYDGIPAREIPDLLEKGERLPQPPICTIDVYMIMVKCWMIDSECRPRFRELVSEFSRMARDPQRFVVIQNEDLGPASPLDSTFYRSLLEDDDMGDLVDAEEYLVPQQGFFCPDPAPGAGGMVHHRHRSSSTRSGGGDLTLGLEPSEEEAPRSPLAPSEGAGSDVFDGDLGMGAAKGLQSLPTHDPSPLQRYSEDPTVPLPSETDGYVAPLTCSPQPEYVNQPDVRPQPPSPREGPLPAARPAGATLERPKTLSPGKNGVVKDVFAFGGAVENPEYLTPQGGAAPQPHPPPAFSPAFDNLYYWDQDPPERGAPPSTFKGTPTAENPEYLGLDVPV

[3] = reduced viability of SK-BR-3 breast cancer cells – cell-based, 24 h, human, pilot screen (AID 572;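 active = viability at or below 10% of carrier control in both of two separate runs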;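 note: compound exposure lasted between 18 and 24 h rather than exactly 24 h; 100% = carrier-treated control wells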); conditions: SK-BR-3 viability, CellTiter-Glo luminescence, at 10 µM, stronger effect = lower value
[4] = HUVEC growth inhibition – cell-based, human, primary screen (AID 575;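 active = viability at or below 30% in both replicate assays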;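 note: 100% = median of untreated cell wells with 0.1% DMSO on each plate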); conditions: HUVEC proliferation, CellTiter-Glo luminescence, 72 h; at 10 µM; stronger effect = lower value
Procedure, shortened: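 Test system: primary human umbilical vein endothelial cells; medium: endothelial basal medium with 2% FBS plus growth supplements; dosing: 10 µM compound only; times: 72 h treatment at 37 °C; signal: CTG luminescence; read-out: % viability relative to median vehicle-well signal on each plate; control set: vehicle and MePR control wells; plate: 384-well, collagen-coated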

[5] = H69AR cell proliferation blockers – human, duplicate replicates, primary screen (AID 580;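 active = viability at or under a set limit in both replicates, limit being median viability minus 3 SD, cut at about 48% in these data, passing the limit was not always enough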;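 note: 100% = mean luminescence of untreated wells and 0% = no signal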); conditions: H69AR lung tumor cells viability, ATP luminescence, 72 h; at 10 µM; stronger effect = lower value
[6] = MRP1 drug-resistance reversers in H69AR cells – cell-based, doxorubicin co-treatment, pilot screen (AID 601); conditions: CellTiter-Glo, 72 h, at 10 µM; for differential viability (reversal): stronger effect = higher value
[7] = yeast transport mutant growth inhibition pilot in 384-well plates, post-Golgi transport modulator project (AID 636; in the data active = inhibition above about 31%); conditions: absorbance 615 nm, about 18 h, stronger effect = higher value
[8] = growth suppression of yeast trafficking mutant, preliminary HTS, modulators of trafficking downstream of Golgi apparatus project, 1536-format plate, OD 615 nm (AID 637; in the data active = inhibition above about 30%); conditions: yeast transport mutant growth, absorbance 615 nm, 18 h; stronger effect = higher value
[9] = H69AR cells + 2 uM doxorubicin, measured here: viability with 2 uM doxorubicin, stronger effect = lower value
[10] = H69AR cells, compound alone cytotoxicity

Structure (SMILES) | viability [1] [%] | Her2 level [2] | viability [3] | viability [4] | viability [5] | differential viability (reversal) ([6]; H69AR cells + 2 uM doxorubicin) | viability [6, 9] [%] | viability [6, 10] [%] | inhibition [7] | inhibition [8]
C=CCOc1cccc(C2/C(=C(\O)c3ccc(F)cc3)C(=O)C(=O)N2CCN(C)C)c1 (stereo not given) | 96.5 | 97.5% (inactive) | 96.5% (inactive) | 98% (inactive) | 105% (inactive) | 10.4% (inactive) | 94.6 | 105 | -2.11% (inactive) | 0.98% (inactive)
CC(=O)Nc1ccc(S(=O)(=O)NCC2CCC(C(=O)NCCCN3CCCC3=O)CC2)cc1 (stereo not given) | 107 | 91.5% (inactive) | 107% (inactive) | 92.4% (inactive) | 94.3% (inactive) | 6.51% (inactive) | 87.8 | 94.3 | -4.13% (inactive) | 1.45% (inactive)
CN(C)CCCn1c(N)c(C#N)c2nc(C#N)c(C#N)nc21 | 179 | 47.5% (active) | 179% (inactive) | 66.9% (inactive) | 90.1% (inactive) | -3.03% (inactive) | 93.1 | 90.1 | -1.89% (inactive) | -1.75% (inactive)
CC1(C)Cc2c(c(N3CCOCC3)nc3sc(C#N)c(N)c23)CS1 | 92 | 122% (inactive) | 92% (inactive) | 85.2% (inactive) | 83.3% (inactive) | -1.22% (inactive) | 84.5 | 83.3 | 0.9% (inactive) | -8.67% (inactive)
Cc1cc(C(=O)O)ccc1-n1c(C)ccc1C | 100 | 92% (inactive) | 100% (inactive) | 89.6% (inactive) | 93.2% (inactive) | 1.35% (inactive) | 91.8 | 93.2 | 1.32% (inactive) | -4.52% (inactive)
COc1ccc(C2=NOC(C(=O)NCCCN3CCOCC3)C2)cc1 (stereo not given) | 109 | 100% (inactive) | 109% (inactive) | 116% (inactive) | 87.3% (inactive) | 1.06% (inactive) | 86.2 | 87.3 | -6.71% (inactive) | 9.34% (inactive)
O=C(O)CCCC(=O)Nc1nc(-c2ccc(F)cc2)cs1 | 97.5 | 75.5% (inactive) | 97.5% (inactive) | 83.3% (inactive) | 96.5% (inactive) | 4.08% (inactive) | 92.4 | 96.5 | -3.95% (inactive) | -4.5% (inactive)
c1cnn(-c2cc(N3CCOCC3)ncn2)c1 | 70 | 117% (inactive) | 70% (inactive) | 90.2% (inactive) | 93% (inactive) | 7.52% (inactive) | 85.5 | 93 | 4.47% (inactive) | 21.6% (inactive)
COc1ccc(/C(O)=C2/C(=O)C(=O)N(CC3CCCO3)C2c2cccc(OC)c2)cc1 (stereo not given) | 106 | 87.5% (inactive) | 106% (inactive) | 81.9% (inactive) | 94.2% (inactive) | 7.73% (inactive) | 86.5 | 94.2 | -4.93% (inactive) | 2.3% (inactive)
C=CCn1c(=O)[nH]c2cc(C(=O)N3CCN(c4cc(C)ccc4C)CC3)ccc2c1=O | 81.5 | 79.5% (inactive) | 81.5% (inactive) | 71.7% (inactive) | 41.3% (active) | 7.67% (inactive) | 33.6 | 41.3 | -6.76% (inactive) | -0.83% (inactive)
Cc1c[nH]c2cccc(OCC(O)CNC(C)(C)C)c12 (stereo not given) | 91.5 | 96% (inactive) | 91.5% (inactive) | 100% (inactive) | 88.3% (inactive) | 0.28% (inactive) | 88 | 88.3 | -3.6% (inactive) | 17.8% (inactive)
O=C1C2CC=C(Cl)CC2C(=O)N1c1ncn[nH]1 (stereo not given) | 86.5 | 96% (inactive) | 86.5% (inactive) | 106% (inactive) | 103% (inactive) | 2.85% (inactive) | 101 | 103 | 0.27% (inactive) | -5.32% (inactive)
COc1ccc(Cl)c(NCCC(=O)O)c1 | 88 | 107% (inactive) | 88% (inactive) | 98.6% (inactive) | 95.6% (inactive) | 7.1% (inactive) | 88.5 | 95.6 | -1.37% (inactive) | 9.37% (inactive)
CCCN(Cc1cc2ccc(C)cc2[nH]c1=O)C(=O)c1cccnc1 | 87 | 93% (inactive) | 87% (inactive) | 89.3% (inactive) | 87.4% (inactive) | -2.29% (inactive) | 89.7 | 87.4 | 0% (inactive) | -3.28% (inactive)
C[C@@H]1C[C@H](O)c2cc(Cl)ccc2N1 | 104 | 88.5% (inactive) | 104% (inactive) | 86.1% (inactive) | 87.1% (inactive) | 7.69% (inactive) | 79.4 | 87.1 | -5.84% (inactive) | -3.33% (inactive)
N#Cc1c2n(c(=S)n(-c3ccccn3)c1=O)CCCCC2 | 81.5 | 91.5% (inactive) | 81.5% (inactive) | 97.8% (inactive) | 86% (inactive) | -5.17% (inactive) | 91.1 | 86 | 2.99% (inactive) | -10.7% (inactive)

Structure (SMILES) | viability [1] [%] | Her2 level [2] | viability [3] | viability [4] | viability [5] | differential viability (reversal) ([6]; H69AR cells + 2 uM doxorubicin) | viability [6, 9] [%] | viability [6, 10] [%] | inhibition [7] | inhibition [8]
COCCCNC(=O)c1ccc2c(c1)OCO2 | 96.5 | 93.5% (inactive) | 96.5% (inactive) | 89.9% (inactive) | 89.8% (inactive) | -1.48% (inactive) | 91.3 | 89.8 | -2.76% (inactive) | 5.74% (inactive)
Cc1ccc(N2C(=O)c3ccccc3C2O)nc1 (stereo not given) | 122 | 93% (inactive) | 122% (inactive) | 59.8% (inactive) | 53.6% (inactive) | 0.305% (inactive) | 53.3 | 53.6 | -0.13% (inactive) | -1.83% (inactive)
C=CCN1C(=O)C2(c3ccccc31)C1CCCC=C1C(C#N)=C(N)C2(C#N)C#N (stereo not given) | 81 | 82% (inactive) | 81% (inactive) | 62.7% (inactive) | 76.4% (inactive) | -13.9% (inactive) | 90.3 | 76.4 | 2.53% (inactive) | 26.8% (inactive)
CCCCC(CC)CNC(=O)C1CCCN(S(=O)(=O)c2cnc[nH]2)C1 (stereo not given) | 91.5 | 95.5% (inactive) | 91.5% (inactive) | 105% (inactive) | 92.2% (inactive) | -1.91% (inactive) | 94.1 | 92.2 | -2.67% (inactive) | 2.79% (inactive)
O=C(COc1ncnc2ccccc12)NCc1ccc2c(c1)OCO2 | 100 | 96% (inactive) | 100% (inactive) | 92.8% (inactive) | 92.6% (inactive) | -1.82% (inactive) | 94.4 | 92.6 | -4.21% (inactive) | 4.92% (inactive)
Nc1ncnc(Nc2ccccc2C(F)(F)F)n1 | 93.5 | 110% (inactive) | 93.5% (inactive) | 99.5% (inactive) | 95.6% (inactive) | 2.26% (inactive) | 93.3 | 95.6 | 5.19% (inactive) | -11.2% (inactive)
CNC(=O)CN(C#N)c1nc(N(C)C)nc(N(C)C)n1 | 104 | 112% (inactive) | 104% (inactive) | 98.5% (inactive) | 92.8% (inactive) | 2.61% (inactive) | 90.2 | 92.8 | -4.93% (inactive) | -6.77% (inactive)
Cn1c(SCc2nc3ccccc3c(=O)[nH]2)nnc1-c1ccco1 | 99.5 | 81% (inactive) | 99.5% (inactive) | 97.5% (inactive) | 96% (inactive) | 5.6% (inactive) | 90.4 | 96 | -7.84% (inactive) | 6.89% (inactive)
CCOC(=O)C1C(=O)N(C(=O)c2ccc(OC)cc2)CC1c1ccccc1 (stereo not given) | 91.5 | 94.5% (inactive) | 91.5% (inactive) | 83.3% (inactive) | 86.6% (inactive) | 1.9% (inactive) | 84.7 | 86.6 | -0.65% (inactive) | -5.41% (inactive)
Cc1ccc(NC(=O)CS(=O)CC(=O)NCC2CCCO2)cc1 (stereo not given) | 96.5 | 120% (inactive) | 96.5% (inactive) | 103% (inactive) | 96.8% (inactive) | 7.8% (inactive) | 89 | 96.8 | -1.62% (inactive) | 25% (inactive)
COc1cc(-c2nnc(SCc3c(F)cccc3Cl)o2)cc(OC)c1OC | 70.5 | 103% (inactive) | 70.5% (inactive) | 68.5% (inactive) | 85.2% (inactive) | 3.85% (inactive) | 81.3 | 85.2 | -4.19% (inactive) | -4.1% (inactive)
Cc1ccsc1C1C2=C(CCCC2=O)Nc2ncnn21 (stereo not given) | 86 | 100% (inactive) | 86% (inactive) | 98% (inactive) | 92.6% (inactive) | -7.12% (inactive) | 99.7 | 92.6 | -1.32% (inactive) | -1.31% (inactive)
COC(=O)Cn1c2c(c3cc(C)ccc31)CCCC2 | 83 | 99% (inactive) | 83% (inactive) | 103% (inactive) | 102% (inactive) | 8.28% (inactive) | 94.1 | 102 | -4.74% (inactive) | 4.75% (inactive)
NC(=O)c1c(NC(=O)CN2CCCC2)sc2c1CCCC2 | 104 | 114% (inactive) | 104% (inactive) | 95.9% (inactive) | 91.3% (inactive) | 4.73% (inactive) | 86.6 | 91.3 | -0.8% (inactive) | -5.57% (inactive)
CC(Oc1ccccc1)C(=O)N1CCCc2ccccc21 (stereo not given) | 101 | 104% (inactive) | 101% (inactive) | 95.4% (inactive) | 94.3% (inactive) | 4.51% (inactive) | 89.8 | 94.3 | -1.76% (inactive) | -4.33% (inactive)
CCCCC(c1nnnn1CS(=O)(=O)c1ccc(C)cc1)N1CCN(c2ccccc2)CC1 (stereo not given) | 102 | 88% (inactive) | 102% (inactive) | 69.5% (inactive) | 90.6% (inactive) | -0.75% (inactive) | 91.3 | 90.6 | -3.29% (inactive) | -1.27% (inactive)
